Drawing on ChEMBL document CHEMBL1152701, “Design, synthesis and biological evaluation of novel dual inhibitors of acetylcholinesterase and beta-secretase” (Bioorg Med Chem, 2009), this text covers IC50 and Activity for 29 molecules.

SMILES strings stand for the structures. Active and inactive are the calls of the source. No cut-off for these calls is given here.

Test [1] addresses T1, Beta-secretase 1 (Homo sapiens, UniProt P56817). Description: Inhibition of BACE1 in HEK293 cells transfected with human betaAPP695 mutant assessed as inhibition of amyloid beta (1 to 40) production after 24 hrs by ELISA. Type of test: cell-based. The method in brief: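 HEK293 cells stably carrying APP695 with Swedish double mutation, grown in DMEM plus 10% heat-inactivated FBS. Compounds added at seeding at several concentrations, 24 h at 37 °C, 5% CO2. Secreted Aβ1-40 in conditioned medium quantified by colorimetric sandwich ELISA.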

In test [2] the target is T1, Beta-secretase 1. Description: Inhibition of human recombinant C-terminal histidine-tagged BACE1 expressed in baculovirus-infected insect cells by FRET assay.
Test [3] has as its system Mus musculus. Description: Decrease in amyloid beta (1 to 40) production in transgenic mouse transfected with human APP695 Swedish double mutant at 8 nmol, intracerebroventricularly after 4 hrs by ELISA relative to control. On the set-up: scale not given: the % may be the effect or the level left. The class given is functional. The method in brief:
(§1)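 The vehicle control was distilled H2O. After 4 h, hemispheres were isolated on ice and Aβ1-40 was measured by colorimetric human Aβ1-40 ELISA against vehicle-treated mice. Data are means ± SD; independent t-test.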
A general note: An ELISA detects its analyte on a solid surface through an enzyme-linked reagent.

In a further test the test system is PC-12. Description: Cell protective activity against H2O2-induced cell injury in rat PC12 cells assessed as cell viability at 1 to 10 uM pretreated for 2 hrs measured after 24 hrs by MTT assay. Type of test: functional, cell-based. A digest of the protocol: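 PC12 cells seeded at 1 × 10^5 cells per mL in DMEM with 10% heat-inactivated bovine calf serum, used 24 h later. Compounds dissolved in 2% DMSO then diluted in PBS; 2 h pretreatment, H2O2 for 30 min, then fresh phenol red-free DMEM. Viability by MTT reduction 24 h later, absorbance 570 and 630 nm. Means ± SD, one-way ANOVA with Duncan's test.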

The subject of test [4] is Mus musculus. Description: Decrease in amyloid beta (1 to 40) production in transgenic mouse transfected with human APP695 Swedish double mutant at 10 nmol, intracerebroventricularly after 4 hrs by ELISA relative to control. Type of test: functional. More on the design: scale not given: the % may be the effect or the level left. A digest of the protocol:
as §1

T1 sequence (P56817 whole entry): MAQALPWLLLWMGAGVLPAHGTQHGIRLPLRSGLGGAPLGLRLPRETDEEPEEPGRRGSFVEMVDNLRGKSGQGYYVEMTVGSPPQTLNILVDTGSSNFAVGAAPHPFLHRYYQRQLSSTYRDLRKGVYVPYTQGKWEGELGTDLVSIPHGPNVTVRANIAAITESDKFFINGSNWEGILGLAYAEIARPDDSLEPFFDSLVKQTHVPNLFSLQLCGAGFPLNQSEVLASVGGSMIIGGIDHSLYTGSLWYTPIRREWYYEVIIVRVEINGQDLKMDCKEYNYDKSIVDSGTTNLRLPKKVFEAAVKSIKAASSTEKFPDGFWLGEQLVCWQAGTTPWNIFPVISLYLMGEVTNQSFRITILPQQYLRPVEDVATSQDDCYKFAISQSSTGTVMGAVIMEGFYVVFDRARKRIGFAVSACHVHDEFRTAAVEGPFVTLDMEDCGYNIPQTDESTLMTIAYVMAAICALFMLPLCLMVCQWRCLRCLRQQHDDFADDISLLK

Usually IC50 stands for the concentration at which inhibition is half-maximal. For `C[C@@H](NC(=O)c1cc(C(=O)N[C@@H](Cc2ccccc2)C(O)C(=O)NC2CCN(Cc3ccccc3)CC2)cc(N(C)S(C)(=O)=O)c1)c1ccc(F)cc1` (mixture of isomers), the IC50 on Beta-secretase 1 [1] is under 1000 nM.
Take `CCCN(CCC)C(=O)c1cc(C(=O)N[C@@H](Cc2ccccc2)C(O)C(=O)NC2CCN(Cc3ccccc3)CC2)cc([N+](=O)[O-])c1` (mixture of isomers): the IC50 at Beta-secretase 1 [1] is under 1000 nM.
Consider `C[C@@H](NC(=O)c1cc(C(=O)N[C@@H](Cc2ccccc2)C(O)C(=O)NCCC2CCN(Cc3ccccc3)CC2)cc(N(C)S(C)(=O)=O)c1)c1ccccc1` (mixture of isomers), for which the IC50 on Beta-secretase 1 [1] is under 1000 nM.
As for `C[C@@H](NC(=O)c1cc(C(=O)N[C@@H](Cc2ccccc2)[C@H](O)CNC2CCN(Cc3ccccc3)CC2)cc(N(C)S(C)(=O)=O)c1)c1ccc(F)cc1`, the half-maximal inhibitory concentration (IC50) at Beta-secretase 1 [2] is 771 nM; on Beta-secretase 1 [1] it was under 1000 nM.
Regarding `CC(C)C[C@H](NC(=O)c1cc(C(=O)N[C@H](C)c2ccc(F)cc2)cc(N(C)S(C)(=O)=O)c1)[C@@H](O)C[C@@H](C)C(=O)NC1CCN(Cc2ccccc2)CC1`, the values for the IC50 at Beta-secretase 1 [2] and at Beta-secretase 1 [1] were 1500 nM and under 1000 nM, respectively.
For the molecule `C[C@@H](NC(=O)c1cc(C(=O)N[C@@H](Cc2ccccc2)[C@H](O)CNCCC2CCN(Cc3ccccc3)CC2)cc(N(C)S(C)(=O)=O)c1)c1ccccc1`, the IC50 on Beta-secretase 1 [2] came to 567 nM; on Beta-secretase 1 [1], 98.7 nM. This molecule had an Activity in the test on Mus musculus [3] of 29%. Besides, in the test on PC-12, the outcome was Active.
For `CCCN(CCC)C(=O)c1cc(C(=O)N[C@@H](Cc2ccccc2)[C@H](O)CNCCC2CCN(Cc3ccccc3)CC2)cc(N(C)S(C)(=O)=O)c1`, the values for the IC50 on Beta-secretase 1 [2] and at Beta-secretase 1 [1] were 2390 nM and under 1000 nM, respectively.
With `C[C@@H](NC(=O)c1cc(C(=O)N[C@@H](Cc2ccccc2)[C@H](O)CNCCC2CCN(Cc3ccccc3)CC2)cc(N(C)S(C)(=O)=O)c1)c1ccc(F)cc1`, the IC50 was 222 nM on Beta-secretase 1 [2] and under 1000 nM on Beta-secretase 1 [1].
Take `CC(C)C[C@H](NC(=O)c1cc(C(=O)N[C@H](C)c2ccc(F)cc2)cc(N(C)S(C)(=O)=O)c1)[C@@H](O)C[C@@H](C)C(=O)NN1CCN(Cc2ccccc2)CC1`: the IC50 at Beta-secretase 1 [1] was under 1000 nM.
As to `C[C@@H](NC(=O)c1cc(C(=O)N[C@@H](Cc2ccccc2)C(O)C(=O)NCC2CCN(Cc3ccccc3)CC2)cc(N(C)S(C)(=O)=O)c1)c1ccccc1` (mixture of isomers), the half-inhibitory concentration (IC50) at Beta-secretase 1 [1] is under 1000 nM.
Turning to `CCCN(CCC)C(=O)c1cc(C(=O)N[C@@H](Cc2ccccc2)[C@H](O)CNCCC2CCN(Cc3ccccc3)CC2)cc([N+](=O)[O-])c1`, the IC50 on Beta-secretase 1 [1] is under 1000 nM.
Turning to `CCCN(CCC)C(=O)c1cc(C(=O)N[C@@H](Cc2ccccc2)C(O)C(=O)NCCC2CCN(Cc3ccccc3)CC2)cc([N+](=O)[O-])c1` (mixture of isomers), the IC50 at Beta-secretase 1 [1] was under 1000 nM.
Take `CCCN(CCC)C(=O)c1cccc(C(=O)N[C@@H](Cc2ccccc2)[C@H](O)CNCCC2CCN(Cc3ccccc3)CC2)c1`: the IC50 on Beta-secretase 1 [1] was under 1000 nM.
Regarding `CC(C)C[C@H](NC(=O)c1cc(C(=O)N[C@H](C)c2ccccc2)cc(N(C)S(C)(=O)=O)c1)[C@@H](O)C[C@@H](C)C(=O)NC1CCN(Cc2ccccc2)CC1`, the IC50 at Beta-secretase 1 [2] is 1540 nM; on Beta-secretase 1 [1], under 1000 nM.
In the case of `C[C@@H](NC(=O)c1cc(C(=O)N[C@@H](Cc2ccccc2)[C@H](O)CNCC2CCN(Cc3ccccc3)CC2)cc(N(C)S(C)(=O)=O)c1)c1ccc(F)cc1`, the values for the IC50 at Beta-secretase 1 [2] and on Beta-secretase 1 [1] were 3230 nM and under 1000 nM, respectively.
Take `C[C@@H](NC(=O)c1cc(C(=O)N[C@@H](Cc2ccccc2)C(O)C(=O)NCC2CCN(Cc3ccccc3)CC2)cc(N(C)S(C)(=O)=O)c1)c1ccc(F)cc1` (mixture of isomers): the IC50 at Beta-secretase 1 [1] is under 1000 nM.
`C[C@@H](NC(=O)c1cc(C(=O)N[C@@H](Cc2ccccc2)[C@H](O)CNC2CCN(Cc3ccccc3)CC2)cc(N(C)S(C)(=O)=O)c1)c1ccccc1`: the IC50 came out at 511 nM on Beta-secretase 1 [2] and 54.6 nM on Beta-secretase 1 [1]. The same molecule yielded an Activity in the test on Mus musculus [4] of 23%. In the test with PC-12, the result was Active.
As for `C[C@@H](NC(=O)c1cc(C(=O)N[C@@H](Cc2ccccc2)C(O)C(=O)NC2CCN(Cc3ccccc3)CC2)cc(N(C)S(C)(=O)=O)c1)c1ccccc1` (mixture of isomers), the IC50 at Beta-secretase 1 [1] is under 1000 nM.
For `C[C@@H](NC(=O)c1cc(C(=O)N[C@@H](Cc2ccccc2)[C@H](O)CNCCC2CCN(Cc3ccccc3)CC2)cc([N+](=O)[O-])c1)c1ccccc1`, the IC50 on Beta-secretase 1 [2] is 7020 nM; on Beta-secretase 1 [1], under 1000 nM.
With `CC(C)C[C@H](NC(=O)c1cc(C(=O)N[C@H](C)c2ccc(F)cc2)cc(N(C)S(C)(=O)=O)c1)[C@@H](O)C[C@@H](C)C(=O)NCC1CCN(Cc2ccccc2)CC1`, the IC50 on Beta-secretase 1 [2] is 616 nM; at Beta-secretase 1 [1], under 1000 nM.
For the molecule `C[C@@H](NC(=O)c1cccc(C(=O)N[C@@H](Cc2ccccc2)[C@H](O)CNCCC2CCN(Cc3ccccc3)CC2)c1)c1ccccc1`, the IC50 on Beta-secretase 1 [1] is under 1000 nM.
Turning to `CCCN(CCC)C(=O)c1cc(C(=O)N[C@@H](Cc2ccccc2)C(O)C(=O)NCC2CCN(Cc3ccccc3)CC2)cc([N+](=O)[O-])c1` (mixture of isomers), at Beta-secretase 1 [1], the IC50 is under 1000 nM.
In the case of `CC(C)C[C@H](NC(=O)c1cc(C(=O)N[C@H](C)c2ccccc2)cc(N(C)S(C)(=O)=O)c1)[C@@H](O)C[C@@H](C)C(=O)NN1CCN(Cc2ccccc2)CC1`, the IC50 on Beta-secretase 1 [1] is under 1000 nM.
On the same count and under the same terms, the value for `C[C@@H](NC(=O)c1cc(C(=O)N[C@@H](Cc2ccccc2)C(O)C(=O)NCCC2CCN(Cc3ccccc3)CC2)cc(N(C)S(C)(=O)=O)c1)c1ccc(F)cc1` (mixture of isomers) was under 1000 nM.
Turning to `C[C@@H](NC(=O)c1cc(C(=O)N[C@@H](Cc2ccccc2)[C@H](O)CNCCC2CCN(Cc3ccccc3)CC2)cc([N+](=O)[O-])c1)c1ccc(F)cc1`, the IC50 on Beta-secretase 1 [2] was 2680 nM; on Beta-secretase 1 [1] it was under 1000 nM.
Turning to `C[C@@H](NC(=O)c1cccc(C(=O)N[C@@H](Cc2ccccc2)[C@H](O)CNCCC2CCN(Cc3ccccc3)CC2)c1)c1ccc(F)cc1`, the IC50 at Beta-secretase 1 [1] was under 1000 nM.
Turning to `CC(C)C[C@H](NC(=O)c1cc(C(=O)N[C@H](C)c2ccc(F)cc2)cc(N(C)S(C)(=O)=O)c1)[C@@H](O)C[C@@H](C)C(=O)NCCC1CCN(Cc2ccccc2)CC1`, the IC50 is 1340 nM on Beta-secretase 1 [2] and under 1000 nM at Beta-secretase 1 [1].
As to `C[C@@H](NC(=O)c1cc(C(=O)N[C@@H](Cc2ccccc2)[C@H](O)CNCC2CCN(Cc3ccccc3)CC2)cc(N(C)S(C)(=O)=O)c1)c1ccccc1`, the IC50 on Beta-secretase 1 [2] is 4000 nM; on Beta-secretase 1 [1], under 1000 nM.
On the same counts, the results for `C[C@@H](NC(=O)c1cc(C(=O)N[C@H](CO)Cc2ccccc2)cc(N(C)S(C)(=O)=O)c1)c1ccc(F)cc1` are 462 nM and under 1000 nM.
